Laboratory results from ChEMBL document CHEMBL4699542, “Design and synthesis of novel methoxypyridine-derived gamma-secretase modulators” (Bioorg Med Chem, 2020).
Values after ≈ are worked out from the molar mass of the structure shown.

How the values were obtained:
[1] = Kinetic aqueous solubility of the compound in pH 7.4 PBS buffer by UV/Visible absorbance analysis; assay type: physicochemical; settings: read-out: Kinetic_solubility
Method in brief: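 Kinetic solubility determined in PBS at pH 7.4 by UV/Vis absorbance, reported in μM.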

Gamma-secretase = test: Modulation of gamma secretase in human SH-SY5Y cells overexpressing wild type APP751 assessed as inhibition of amyloid beta (35 to 42 residues) formation incubated for overnight by ELISA; assay type: cell-based
Method in brief: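 SHSY5Y-APP751 cells plated at 75K/well and incubated overnight at 37 °C, then treated 24 h over 10 concentrations ([…]–10 μM, 1:3.16 steps, in duplicate). Medium Aβ42 measured by sandwich ELISA (Aβ35–42 capture, AP-conjugated Aβ1–12 detection, CDP-Star luminescence) against an Aβ42 standard curve.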

[2] = Metabolic stability in human liver microsomes assessed as parent compound remaining at 1 uM incubated for 30 mins; assay type: ADME, Microsome; settings: microsomes, 0.5 h, 1 µM
Method in brief: (§1)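 Test compound at 1 μM incubated 30 min with human, rat or mouse liver microsomes (1 mg/mL); parent remaining expressed as %.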

[3] = Metabolic stability in rat liver microsomes assessed as parent compound remaining at 1 uM incubated for 30 mins; assay type: ADME, Microsome; settings: 0.5 h; method in brief: as §1
[4] = Metabolic stability in mouse liver microsomes assessed as parent compound remaining at 1 uM incubated for 30 mins; assay type: ADME, Microsome; settings: 0.5 h; method in brief: as §1
Cytochrome P450 3A4 = Cytochrome P450 3A4 (Homo sapiens, UniProt P08684); test: Inhibition of recombinant CYP3A4 (unknown origin) by fluorescence-based assay; assay type: ADME
Sequence of Cytochrome P450 3A4 (P08684 whole entry): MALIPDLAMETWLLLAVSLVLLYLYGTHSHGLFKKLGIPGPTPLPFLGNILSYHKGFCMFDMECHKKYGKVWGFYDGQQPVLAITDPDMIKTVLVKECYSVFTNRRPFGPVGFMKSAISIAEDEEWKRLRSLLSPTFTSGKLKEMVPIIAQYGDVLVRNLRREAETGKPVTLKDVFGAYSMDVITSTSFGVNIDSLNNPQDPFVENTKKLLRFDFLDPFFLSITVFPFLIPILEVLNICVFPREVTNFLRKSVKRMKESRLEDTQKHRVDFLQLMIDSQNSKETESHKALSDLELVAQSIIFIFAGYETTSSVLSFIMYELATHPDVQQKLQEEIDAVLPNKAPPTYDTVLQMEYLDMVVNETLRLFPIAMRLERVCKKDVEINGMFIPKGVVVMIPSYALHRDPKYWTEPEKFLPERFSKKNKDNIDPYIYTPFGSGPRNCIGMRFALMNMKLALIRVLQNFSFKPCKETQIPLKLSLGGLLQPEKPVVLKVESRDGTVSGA

Cytochrome P450 1A2 = biological target: T1, Cytochrome P450 1A2 (Homo sapiens, UniProt P05177); test: Inhibition of recombinant CYP1A2 (unknown origin) by fluorescence-based assay; assay type: ADME
T1 sequence (P05177 whole entry): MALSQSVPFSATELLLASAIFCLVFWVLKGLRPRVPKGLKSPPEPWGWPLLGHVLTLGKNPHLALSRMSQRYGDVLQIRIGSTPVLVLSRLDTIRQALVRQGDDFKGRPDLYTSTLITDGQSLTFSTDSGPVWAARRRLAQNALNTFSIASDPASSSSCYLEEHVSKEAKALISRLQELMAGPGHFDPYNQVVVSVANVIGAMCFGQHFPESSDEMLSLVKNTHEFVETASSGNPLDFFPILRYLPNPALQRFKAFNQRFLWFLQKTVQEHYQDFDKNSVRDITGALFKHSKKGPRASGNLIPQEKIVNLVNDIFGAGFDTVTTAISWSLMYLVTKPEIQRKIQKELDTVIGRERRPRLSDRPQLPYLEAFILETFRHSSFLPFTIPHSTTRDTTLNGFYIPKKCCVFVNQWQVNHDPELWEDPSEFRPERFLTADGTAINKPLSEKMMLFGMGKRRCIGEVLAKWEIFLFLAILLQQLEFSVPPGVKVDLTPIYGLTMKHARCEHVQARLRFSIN
Method in brief: (§2)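 Recombinant CYP isoforms (five tested) screened for inhibition in fluorescence-based assays; IC50 in μM.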

Cytochrome P450 2C9 = Cytochrome P450 2C9 (Homo sapiens, UniProt P11712); test: Inhibition of recombinant CYP2C9 (unknown origin) by fluorescence-based assay; assay type: ADME; method in brief: as §2
Sequence of Cytochrome P450 2C9 (P11712 whole entry): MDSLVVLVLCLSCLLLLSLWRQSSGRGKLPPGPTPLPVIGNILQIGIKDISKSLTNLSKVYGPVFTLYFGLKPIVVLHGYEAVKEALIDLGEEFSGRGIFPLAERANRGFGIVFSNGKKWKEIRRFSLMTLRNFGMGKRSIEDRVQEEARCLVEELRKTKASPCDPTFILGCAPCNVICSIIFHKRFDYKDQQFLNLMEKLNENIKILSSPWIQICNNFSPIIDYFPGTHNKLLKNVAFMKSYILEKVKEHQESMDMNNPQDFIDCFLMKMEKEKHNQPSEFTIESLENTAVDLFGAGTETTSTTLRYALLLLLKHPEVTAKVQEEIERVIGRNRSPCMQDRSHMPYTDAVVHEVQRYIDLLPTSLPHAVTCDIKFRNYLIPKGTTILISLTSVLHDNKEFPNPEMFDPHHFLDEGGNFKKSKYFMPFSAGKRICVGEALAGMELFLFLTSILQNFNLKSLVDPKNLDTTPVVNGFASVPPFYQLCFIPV

Cytochrome P450 2C19 = Cytochrome P450 2C19 (Homo sapiens, UniProt P33261); test: Inhibition of recombinant CYP2C19 (unknown origin) by fluorescence-based assay; assay type: ADME; method in brief: as §2
Sequence of Cytochrome P450 2C19 (P33261 whole entry): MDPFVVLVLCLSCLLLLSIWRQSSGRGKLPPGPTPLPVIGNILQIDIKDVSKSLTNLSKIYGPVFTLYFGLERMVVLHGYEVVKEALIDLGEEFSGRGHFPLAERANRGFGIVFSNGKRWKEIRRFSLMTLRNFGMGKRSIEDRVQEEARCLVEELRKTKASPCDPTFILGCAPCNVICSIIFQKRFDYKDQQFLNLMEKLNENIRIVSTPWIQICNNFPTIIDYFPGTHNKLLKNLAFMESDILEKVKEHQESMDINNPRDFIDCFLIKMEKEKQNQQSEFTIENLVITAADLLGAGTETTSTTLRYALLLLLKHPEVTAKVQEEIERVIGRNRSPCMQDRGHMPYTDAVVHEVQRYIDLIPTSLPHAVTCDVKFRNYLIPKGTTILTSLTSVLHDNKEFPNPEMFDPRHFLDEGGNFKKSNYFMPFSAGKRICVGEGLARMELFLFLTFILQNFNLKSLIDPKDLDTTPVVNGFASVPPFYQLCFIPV

Cytochrome P450 2D6 = Cytochrome P450 2D6 (Homo sapiens, UniProt P10635); test: Inhibition of recombinant CYP2D6 (unknown origin) by fluorescence-based assay; assay type: ADME; method in brief: as §2
Sequence of Cytochrome P450 2D6 (P10635 whole entry): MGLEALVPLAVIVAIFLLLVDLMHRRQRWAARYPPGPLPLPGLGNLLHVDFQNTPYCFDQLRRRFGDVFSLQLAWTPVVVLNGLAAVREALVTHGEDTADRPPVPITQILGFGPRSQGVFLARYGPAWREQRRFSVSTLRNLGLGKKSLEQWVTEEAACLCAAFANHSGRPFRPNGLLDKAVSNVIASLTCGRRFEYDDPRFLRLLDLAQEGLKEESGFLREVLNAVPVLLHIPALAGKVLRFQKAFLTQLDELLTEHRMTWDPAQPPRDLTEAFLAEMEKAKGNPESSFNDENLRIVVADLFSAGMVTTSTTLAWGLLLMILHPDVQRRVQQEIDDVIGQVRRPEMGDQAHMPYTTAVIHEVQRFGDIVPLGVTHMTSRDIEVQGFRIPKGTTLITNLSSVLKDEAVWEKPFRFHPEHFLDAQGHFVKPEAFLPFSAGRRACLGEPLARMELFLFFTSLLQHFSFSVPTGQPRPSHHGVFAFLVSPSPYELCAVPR

[5] = biological target: Voltage-gated inwardly rectifying potassium channel KCNH2 (Homo sapiens, UniProt Q12809); test: Inhibition of human ERG expressed in HEK293 cells by patch clamp assay; assay type: cell-based
Sequence of Voltage-gated inwardly rectifying potassium channel KCNH2 (Q12809 whole entry): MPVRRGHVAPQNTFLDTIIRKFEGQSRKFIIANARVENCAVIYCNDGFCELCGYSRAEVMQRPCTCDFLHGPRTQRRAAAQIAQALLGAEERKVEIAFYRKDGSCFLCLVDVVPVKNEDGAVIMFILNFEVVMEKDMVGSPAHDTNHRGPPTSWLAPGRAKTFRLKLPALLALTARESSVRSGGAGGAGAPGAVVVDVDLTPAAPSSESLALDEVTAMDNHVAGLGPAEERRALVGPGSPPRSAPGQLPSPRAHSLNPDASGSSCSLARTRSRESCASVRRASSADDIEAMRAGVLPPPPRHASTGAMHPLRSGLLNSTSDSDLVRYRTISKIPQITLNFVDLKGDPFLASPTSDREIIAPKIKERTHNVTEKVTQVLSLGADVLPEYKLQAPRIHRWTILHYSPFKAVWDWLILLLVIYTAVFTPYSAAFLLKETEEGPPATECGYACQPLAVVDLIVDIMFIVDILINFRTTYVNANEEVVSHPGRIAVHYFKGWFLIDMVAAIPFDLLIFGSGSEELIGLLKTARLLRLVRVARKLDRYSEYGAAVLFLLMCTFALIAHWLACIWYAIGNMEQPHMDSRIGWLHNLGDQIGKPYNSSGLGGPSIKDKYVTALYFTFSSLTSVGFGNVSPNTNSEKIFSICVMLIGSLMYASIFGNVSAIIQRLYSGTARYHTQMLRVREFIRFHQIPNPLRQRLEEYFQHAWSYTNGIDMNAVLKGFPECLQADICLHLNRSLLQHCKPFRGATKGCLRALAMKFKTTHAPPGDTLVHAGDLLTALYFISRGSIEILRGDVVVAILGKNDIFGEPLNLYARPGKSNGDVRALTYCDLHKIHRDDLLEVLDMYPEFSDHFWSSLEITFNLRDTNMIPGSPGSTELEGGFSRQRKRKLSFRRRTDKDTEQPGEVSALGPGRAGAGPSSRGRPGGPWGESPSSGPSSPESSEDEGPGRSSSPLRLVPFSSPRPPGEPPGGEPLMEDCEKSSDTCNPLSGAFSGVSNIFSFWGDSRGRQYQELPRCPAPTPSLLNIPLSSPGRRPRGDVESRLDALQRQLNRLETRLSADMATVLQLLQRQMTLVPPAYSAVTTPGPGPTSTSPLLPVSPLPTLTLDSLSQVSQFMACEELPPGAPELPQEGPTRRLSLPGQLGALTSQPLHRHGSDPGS

[6] = Apparent permeability from apical to basolateral membrane in MDCK-MDR1 cells; assay type: ADME, cell-based, Canis lupus familiaris; settings: dog
Method in brief: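 Apical-to-basolateral apparent permeability (×10⁻⁶ cm/s) measured across MDR1-MDCK cell monolayers.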

[7] = Cmax in CD-1 mouse at 1 mg/kg, iv administered as single dose measured up to 24 hrs; assay type: ADME, organism-based; design: route intravenous, dose 1 mg/kg, time <=24; settings: in vivo
Method in brief: (§3)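 Male CD-1 mice, 6–8 weeks old, single dose by tail vein (1 mg/kg, 3% NMP/45% PEG300/12% ethanol/40% water) or oral gavage (5 mg/kg, 5% NMP/95% PEG300). Retro-orbital plasma sampled 0.083 (iv only) to 24 h, n=3/timepoint, and analysed by HPLC/MS/MS. Non-compartmental analysis. Half-life taken from the terminal phase using ≥3 non-zero points after Tmax.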

[8] = Tmax in CD-1 mouse at 1 mg/kg, iv administered as single dose measured up to 24 hrs; assay type: ADME, organism-based; settings: in vivo
Method in brief: (§4)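 Male CD-1 mice, 6–8 weeks old, single tail-vein dose in 3% NMP/45% PEG300/12% ethanol/40% sterile water. Retro-orbital plasma (K3EDTA) taken at 0.083, 0.25, 0.5, 1, 2, 4, 8 and 24 h, n=3/timepoint, analysed by HPLC/MS/MS. Non-compartmental analysis (Model 201, uniform weighting); Tmax read directly from the data.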

[9] = Half life in CD-1 mouse at 1 mg/kg, iv administered as single dose measured up to 24 hrs; assay type: ADME, organism-based; settings: mouse, in vivo, 1 mg/kg, 24 h; method in brief: as §3
[10] = AUClast in CD-1 mouse at 1 mg/kg, iv administered as single dose measured up to 24 hrs; assay type: ADME, organism-based; design: route intravenous, dose 1 mg/kg, time <=24; settings: in vivo; method in brief: as §3
[11] = AUC infinity in CD-1 mouse at 1 mg/kg, iv administered as single dose measured up to 24 hrs; assay type: ADME, organism-based; design: route intravenous, dose 1 mg/kg, time <=24; settings: in vivo; method in brief: as §3
[12] = Volume of distribution at steady state in CD-1 mouse at 1 mg/kg, iv administered as single dose measured up to 24 hrs; assay type: ADME, organism-based; settings: in vivo; method in brief: as §4
[13] = Ratio of drug concentration in CD-1 mouse brain to plasma at 0.4 mg/kg, iv measured after 1 hr; assay type: ADME, organism-based
[14] = Ratio of drug concentration in CD-1 mouse brain to plasma at 5 mg/kg, po measured after 1 hr; assay type: ADME, organism-based
Method in brief: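 Male CD-1 mice dosed once iv (1 mg/kg) or by oral gavage (5 mg/kg). Brain and plasma collected 1 h post dose (n=3/timepoint). Drug levels by HPLC/MS/MS; brain/plasma ratio calculated from these levels.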

[15] = Cmax in CD-1 mouse at 5 mg/kg, po administered as single dose measured up to 24 hrs; assay type: ADME, organism-based; design: route oral, dose 5 mg/kg, time <=24; settings: in vivo; method in brief: as §3
[16] = Tmax in CD-1 mouse at 5 mg/kg, po administered as single dose measured up to 24 hrs; assay type: ADME, organism-based; settings: in vivo
Method in brief: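 Male CD-1 mice, 6–8 weeks old, single oral gavage dose in 5% NMP/95% PEG300. Plasma (K3EDTA, retro-orbital, under isoflurane) taken at 0.25, 0.5, 1, 2, 4, 8 and 24 h, n=3/timepoint, analysed by HPLC/MS/MS. Non-compartmental extravascular analysis (Model 200); Tmax taken directly from the data.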

[17] = AUClast in CD-1 mouse at 5 mg/kg, po administered as single dose measured up to 24 hrs; assay type: ADME, organism-based; design: route oral, dose 5 mg/kg, time <=24; settings: in vivo; method in brief: as §3
[18] = AUC infinity in CD-1 mouse at 5 mg/kg, po administered as single dose measured up to 24 hrs; assay type: ADME, organism-based; design: route oral, dose 5 mg/kg, time <=24; settings: in vivo; method in brief: as §3
[19] = Oral bioavailability in CD-1 mouse at 5 mg/kg administered as single dose measured up to 24 hrs; assay type: ADME, organism-based; settings: in vivo
Method in brief: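 CD-1 mouse PK after single iv (1 mg/kg) and oral gavage (5 mg/kg) dosing, with plasma sampled to 24 h (n=3/timepoint) and measured by HPLC/MS/MS. F(%) = (AUC0-inf po × Dose iv)/(AUC0-inf iv × Dose po) × 100.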

[20] = Efflux ratio of apparent permeability from basolateral to apical membrane over apical to basolateral membrane in MDCK-MDR1 cells; assay type: ADME, cell-based, Canis lupus familiaris; settings: dog
Method in brief: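 Calculated as B-A/A-B apparent permeability ratio across MDR1-MDCK cell monolayers; A-B permeability expressed as ×10⁻⁶ cm/s.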

[21] = Half life in CD-1 mouse at 5 mg/kg, po administered as single dose measured up to 24 hrs; assay type: ADME, organism-based; settings: in vivo; method in brief: as §3

## COc1nc(-c2csc(Nc3c4c(nn3CCO)CCCC4)n2)ccc1-n1cnc(C)c1
[1]
  solubility kinetic: 31 µM (≈ 14 µg/mL)
Gamma-secretase
  IC50: 0.144 µM
[2]
  Stabilty: 40%
[3]
  Stabilty: 78%
[4]
  Stabilty: 58%
Cytochrome P450 3A4
  IC50: 30 µM
Cytochrome P450 1A2
  IC50: > 100 µM
Cytochrome P450 2C9
  IC50: > 100 µM
Cytochrome P450 2C19
  IC50: 76 µM
Cytochrome P450 2D6
  IC50: > 100 µM
[5]
  IC50: 2.63 µM
[6]
  Papp: 18 10^-6 cm/s

## CCn1nc(C(F)(F)F)cc1Nc1nc(-c2ccc(-n3cnc(C)c3)c(OC)n2)cs1
[1]
  solubility kinetic: 15 µM (≈ 6.74 µg/mL)
Gamma-secretase
  IC50: 0.058 µM
[2]
  Stabilty: 84%
[3]
  Stabilty: 96%
[4]
  Stabilty: 71%
Cytochrome P450 3A4
  IC50: 5.3 µM
Cytochrome P450 1A2
  IC50: 9.1 µM
Cytochrome P450 2C9
  IC50: 47 µM
Cytochrome P450 2C19
  IC50: 12 µM
Cytochrome P450 2D6
  IC50: > 100 µM
[7]
  Cmax: 359 ng/mL
[8]
  Tmax: 4.98 min
[9]
  t1/2: 1.6 h
[10]
  AUClast: 605 ng·h/mL
[11]
  AUC: 623 ng·h/mL
[12]
  Vdss: 3.64 L/kg
[13]
  BPR: 0.73
[14]
  BPR: 0.62
[15]
  Cmax: 470 ng/mL
[16]
  Tmax: 1 h
[17]
  AUClast: 1727 ng·h/mL
[18]
  AUC: 2369 ng·h/mL
[19]
  F: 76%
[6]
  Papp: 23.3 10^-6 cm/s

## COc1nc(-c2csc(Nc3c4c(nn3CC(F)(F)F)CCC4)n2)ccc1-n1cnc(C)c1
[1]
  solubility kinetic: 22 µM (≈ 10.5 µg/mL)
Gamma-secretase
  IC50: 0.036 µM
[2]
  Stabilty: 66%
[3]
  Stabilty: 72%
[4]
  Stabilty: 46%
Cytochrome P450 3A4
  IC50: 1.4 µM
Cytochrome P450 1A2
  IC50: 27 µM
Cytochrome P450 2C9
  IC50: 11 µM
Cytochrome P450 2C19
  IC50: 7.1 µM
Cytochrome P450 2D6
  IC50: > 100 µM
[6]
  Papp: 17.6 10^-6 cm/s

## CCn1nc2c(c1Nc1nc(-c3ccc(-n4cnc(C)c4)c(OC)n3)cs1)C(C)CC2(C)C (racemic)
[1]
  solubility kinetic: 9.2 µM (≈ 4.27 µg/mL)
Gamma-secretase
  IC50: 0.072 µM
[2]
  Stabilty: 12%
[3]
  Stabilty: 38%
[4]
  Stabilty: 21%
Cytochrome P450 3A4
  IC50: 1.5 µM
Cytochrome P450 1A2
  IC50: > 100 µM
Cytochrome P450 2C9
  IC50: 35 µM
Cytochrome P450 2C19
  IC50: 33 µM
Cytochrome P450 2D6
  IC50: > 100 µM

## COc1nc(-c2csc(Nc3c4c(nn3C)CCC4)n2)ccc1-n1cnc(C)c1
[1]
  solubility kinetic: 44 µM (≈ 17.9 µg/mL)
Gamma-secretase
  IC50: 0.08 µM
[2]
  Stabilty: 76%
[3]
  Stabilty: 71%
[4]
  Stabilty: 75%
Cytochrome P450 3A4
  IC50: 4.5 µM
Cytochrome P450 1A2
  IC50: > 100 µM
Cytochrome P450 2C9
  IC50: > 100 µM
Cytochrome P450 2C19
  IC50: 37 µM
Cytochrome P450 2D6
  IC50: > 100 µM
[5]
  IC50: 0.92 µM
[7]
  Cmax: 478 ng/mL
[8]
  Tmax: 4.98 min
[9]
  t1/2: 1.9 h
[10]
  AUClast: 723 ng·h/mL
[12]
  Vdss: 3.18 L/kg
[13]
  BPR: 0.21
[14]
  BPR: 0.22
[15]
  Cmax: 580 ng/mL
[16]
  Tmax: 1 h
[17]
  AUClast: 2700 ng·h/mL
[19]
  F: 74.6%
[6]
  Papp: 22.3 10^-6 cm/s
[20]
  Ratio: 1.9
[21]
  t1/2: 1.6 h
